Measurements published in paper PMC4083110 (Molecular & Cellular Proteomics : MCP, 2014).
Entries after “also recorded” stand apart in the source; their conditions may differ. Blank lines part the entries; values can stand above or below the substance they belong to.

Assays:
SH2D1B SH2 domain = target: T1, SH2D1B SH2 domain (Homo sapiens, UniProt O14796); assay: FP saturation binding; settings: result in words
T1 sequence (O14796 5-101 limits assumed): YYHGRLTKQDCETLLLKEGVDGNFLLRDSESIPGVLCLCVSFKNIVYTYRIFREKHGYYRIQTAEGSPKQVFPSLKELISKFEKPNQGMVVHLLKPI
In short: (§1)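 Multi-SH2 genes were used as tandem proteins that kept the linker residues. Automated high-throughput FP saturation binding was run against 178 synthetic phosphopeptides from RTK, GAB1 and androgen receptor tyrosine sites. Millipolarization readings were fitted to P_obs = Pmax·[Protein]/(K_D+[Protein]) by least squares regression to give K_D.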

PLCG1 SH2 domains = target: T2, PLCG1 SH2 domains (Homo sapiens, UniProt P19174); assay: FP saturation binding, construct not stated; settings: result in words
T2 sequence (P19174 550-756 limits assumed): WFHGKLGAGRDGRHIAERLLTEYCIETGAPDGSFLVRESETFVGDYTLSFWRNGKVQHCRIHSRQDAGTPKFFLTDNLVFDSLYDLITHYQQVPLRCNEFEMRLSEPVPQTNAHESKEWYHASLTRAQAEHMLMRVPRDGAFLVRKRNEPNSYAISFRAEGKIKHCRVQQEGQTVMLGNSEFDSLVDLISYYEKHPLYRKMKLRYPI
In short: as §1

SHC1 SH2 domain = target: T3, SHC1 SH2 domain (Homo sapiens, UniProt P29353); assay: FP saturation binding; settings: result in words
T3 sequence (P29353 488-579 limits assumed): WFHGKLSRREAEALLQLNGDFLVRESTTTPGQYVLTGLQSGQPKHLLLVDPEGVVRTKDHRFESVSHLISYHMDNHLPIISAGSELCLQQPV
In short: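 Tandem SH2 proteins were kept with their linkers. Synthetic phosphotyrosine peptides were run in automated high-throughput FP saturation binding. Millipolarization was fitted to Pobs = Pmax·[Protein]/(KD+[Protein]) by least squares to give KD per protein/peptide pair.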

PIK3R1 SH2 domains = PIK3R1 SH2 domains (Homo sapiens, UniProt P27986); assay: FP saturation binding, construct not stated; settings: result in words
Chain of PIK3R1 SH2 domains (P27986 2-724): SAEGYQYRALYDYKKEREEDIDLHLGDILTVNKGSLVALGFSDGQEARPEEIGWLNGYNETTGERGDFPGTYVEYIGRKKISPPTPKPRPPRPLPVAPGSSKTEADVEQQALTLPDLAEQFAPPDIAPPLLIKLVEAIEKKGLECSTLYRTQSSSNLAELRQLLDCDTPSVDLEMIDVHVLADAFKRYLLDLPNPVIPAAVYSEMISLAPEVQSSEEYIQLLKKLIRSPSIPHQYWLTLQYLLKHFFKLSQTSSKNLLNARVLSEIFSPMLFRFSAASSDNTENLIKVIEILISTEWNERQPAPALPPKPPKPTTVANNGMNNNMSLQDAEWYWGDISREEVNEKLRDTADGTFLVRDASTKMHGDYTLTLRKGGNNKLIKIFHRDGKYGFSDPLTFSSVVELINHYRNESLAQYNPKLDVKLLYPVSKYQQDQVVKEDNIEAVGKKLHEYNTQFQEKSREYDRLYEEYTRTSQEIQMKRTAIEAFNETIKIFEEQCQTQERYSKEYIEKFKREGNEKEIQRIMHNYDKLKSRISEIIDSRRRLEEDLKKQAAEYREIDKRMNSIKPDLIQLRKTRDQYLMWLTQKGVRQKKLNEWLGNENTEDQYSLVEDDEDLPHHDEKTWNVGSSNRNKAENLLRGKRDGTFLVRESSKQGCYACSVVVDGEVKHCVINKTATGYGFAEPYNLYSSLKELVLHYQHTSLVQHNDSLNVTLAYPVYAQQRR
In short: as §1

PIK3R3 SH2 domains = assay: FP saturation binding, construct not stated; set-up: species or system human; settings: result in words
In short: as §1

CRK SH2 domain = CRK SH2 domain (Homo sapiens, UniProt P46108); assay: FP saturation binding; settings: result in words
Chain of CRK SH2 domain (P46108 13-118 limits assumed): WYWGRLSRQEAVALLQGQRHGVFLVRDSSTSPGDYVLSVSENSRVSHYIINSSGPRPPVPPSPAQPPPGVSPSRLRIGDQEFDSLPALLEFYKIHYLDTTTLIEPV
In short: as §1

[1] = target: T4, SHC1 PTB domain (SHC1.PTB) (Homo sapiens, UniProt P29353); assay: FP saturation binding; settings: result in words
T4 sequence (P29353 156-339 limits assumed): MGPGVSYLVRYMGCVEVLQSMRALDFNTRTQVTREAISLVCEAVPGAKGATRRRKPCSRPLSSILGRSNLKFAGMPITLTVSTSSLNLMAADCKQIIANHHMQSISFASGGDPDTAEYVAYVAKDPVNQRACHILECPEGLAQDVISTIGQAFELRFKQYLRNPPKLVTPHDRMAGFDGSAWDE
In short: as §1

PLCG2 SH2 domains = target: T5, PLCG2 SH2 domains (Homo sapiens, UniProt P16885); assay: FP saturation binding, construct not stated; settings: result in words
T5 sequence (P16885 532-735 limits assumed): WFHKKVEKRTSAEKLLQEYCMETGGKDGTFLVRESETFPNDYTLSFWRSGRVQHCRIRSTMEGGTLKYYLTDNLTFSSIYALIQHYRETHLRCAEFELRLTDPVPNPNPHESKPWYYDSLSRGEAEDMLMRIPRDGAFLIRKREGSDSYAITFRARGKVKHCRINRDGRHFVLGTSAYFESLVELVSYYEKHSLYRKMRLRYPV
In short: as §1

[2] = system: c-Src family kinase SH2 domains; assay: FP saturation binding, domain family; set-up: species or system human; settings: result in words
In short: as §1

SRC SH2 domain = SRC SH2 domain (Homo sapiens, UniProt P12931); assay: FP saturation binding; settings: result in words
In short: as §1

[3] = system: PIK3R-derived SH2 domains; assay: FP saturation binding, domain family; set-up: species or system human; settings: for recruitment of PIK3R (PI3KR) SH2 domains: FP, result in words
In short: as §1

RASA1 SH2 domains = target: T6, RASA1 SH2 domains (Homo sapiens, UniProt P20936); assay: FP saturation binding, construct not stated; settings: result in words
T6 sequence (P20936 181-441 limits assumed): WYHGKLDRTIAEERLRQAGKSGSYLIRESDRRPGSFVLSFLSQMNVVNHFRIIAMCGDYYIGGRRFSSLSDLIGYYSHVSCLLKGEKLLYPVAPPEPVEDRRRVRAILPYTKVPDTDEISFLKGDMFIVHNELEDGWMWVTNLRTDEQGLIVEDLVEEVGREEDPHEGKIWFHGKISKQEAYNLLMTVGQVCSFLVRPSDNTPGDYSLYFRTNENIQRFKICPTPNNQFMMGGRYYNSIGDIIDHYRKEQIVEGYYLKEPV
In short: as §1

CRKL SH2 domain = CRKL SH2 domain (Homo sapiens, UniProt P46109); assay: FP saturation binding; settings: result in words
Chain of CRKL SH2 domain (P46109 14-102 limits assumed): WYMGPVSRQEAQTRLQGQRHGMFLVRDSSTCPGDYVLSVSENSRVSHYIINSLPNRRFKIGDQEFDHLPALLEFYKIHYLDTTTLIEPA
In short: as §1

Substance: DPQDXLLLINCQd [GAB1 Tyr(P)-183]
- interaction with SHC1 SH2 domain (SHC1 SH2 domain): interactions were identified
- interaction with SHC1 PTB domain [1]: interactions were observed

Substance: LPIDXYFPPQKTd [AR Tyr(P)-551]
- recruitment of PLCG1 SH2 domains (PLCG1 SH2 domains): recruitment sites
- recruitment of PLCG2 SH2 domains (PLCG2 SH2 domains): recruitment sites

Substance: DRIFXLVADSEEd [GAB1 Tyr(P)-95]
- recruitment of CRK SH2 domain (CRK SH2 domain): CRK SH2 domain recruitment
- interaction with SHC1 SH2 domain (SHC1 SH2 domain): interactions were identified

Substance: QQMIXDSPPSRAd [GAB1 Tyr(P)-242]
- recruitment of CRK SH2 domain (CRK SH2 domain): no CRK SH2 domain interactions

Substance: QSRDXYNFPLALd [AR Tyr(P)-362]
- interaction with SRC SH2 domain (SRC SH2 domain): interacted
- recruitment of PIK3R (PI3KR) SH2 domains [3]: interacted; also recorded: relatively high affinity
- recruitment of PLCG1 SH2 domains (PLCG1 SH2 domains): interacted; also recorded: recruitment sites
- recruitment of RASA1 SH2 domains (RASA1 SH2 domains): interacted
- recruitment of PLCG2 SH2 domains (PLCG2 SH2 domains): recruitment sites

Substance: PIDYXFPPQKTCd [AR Tyr(P)-553]
- recruitment of PIK3R (PI3KR) SH2 domains [3]: relatively high affinity
- recruitment of PLCG1 SH2 domains (PLCG1 SH2 domains): recruitment sites
- recruitment of PLCG2 SH2 domains (PLCG2 SH2 domains): recruitment sites

Substance: VKPIXFHTQ [AR Tyr(P)-915]
- recruitment of PLCG1 SH2 domains (PLCG1 SH2 domains): recruitment sites
- recruitment of PLCG2 SH2 domains (PLCG2 SH2 domains): recruitment sites

Second part, the substance after the results:

- recruitment of SH2D1B SH2 domain (SH2D1B SH2 domain): moderate affinity
- recruitment of PLCG1 SH2 domains (PLCG1 SH2 domains): moderate affinity
Substance: IGEHXVHVNATYd [c-Met Tyr(P)-1349]

- interaction with SHC1 SH2 domain (SHC1 SH2 domain): interactions were identified
- recruitment of PIK3R1 (PIK3R1 SH2 domains): confirmed
- recruitment of PIK3R3 (PIK3R3 SH2 domains): high affinity
Substance: SEENXVPMNPNLd [GAB1 Tyr(P)-627]

- recruitment of CRK SH2 domain (CRK SH2 domain): no CRK SH2 domain interactions
- interaction with SHC1 SH2 domain (SHC1 SH2 domain): interactions were identified
- recruitment of PLCG1 SH2 domains (PLCG1 SH2 domains): confirmed
Substance: TDSSXCIPTAGMd [GAB1 Tyr(P)-373]

- recruitment of c-Src family kinase SH2 domains [2]: recruited
Substance: NNYVXIDPTQLPd [c-Kit Tyr(P)-570]

- recruitment of CRK SH2 domain (CRK SH2 domain): no CRK SH2 domain interactions
- recruitment of CRKL SH2 domain (CRKL SH2 domain): CRKL SH2 domain interactions
- recruitment of PLCG1 SH2 domains (PLCG1 SH2 domains): confirmed
Substance: SQDCXDIPRAFPd [GAB1 Tyr(P)-406]

- recruitment of c-Src family kinase SH2 domains [2]: recruited
Substance: PAEMXDIMKTCWd [c-Kit Tyr(P)-900]

- recruitment of CRK SH2 domain (CRK SH2 domain): recruited
- recruitment of c-Src family kinase SH2 domains [2]: recruited
Substance: VITEXCCYGDLLd [c-Kit Tyr(P)-672]

- midpoint dissociation constants ([3]; FP saturation binding, all PIK3R SH2 domains, in words): sub-micromolar
- recruitment of PIK3R (PI3KR) SH2 domains [3]: highest affinity
Substance: STNEXMDMKPGVd [c-Kit Tyr(P)-721]
